Experiments:
[1] = target: T1, Amine oxidase [flavin-containing] B (Bos taurus, UniProt P56560); test: Kinetic constant was calculated by inhibition of monoamino oxidase B (MAO B)
T1 sequence (P56560 whole entry): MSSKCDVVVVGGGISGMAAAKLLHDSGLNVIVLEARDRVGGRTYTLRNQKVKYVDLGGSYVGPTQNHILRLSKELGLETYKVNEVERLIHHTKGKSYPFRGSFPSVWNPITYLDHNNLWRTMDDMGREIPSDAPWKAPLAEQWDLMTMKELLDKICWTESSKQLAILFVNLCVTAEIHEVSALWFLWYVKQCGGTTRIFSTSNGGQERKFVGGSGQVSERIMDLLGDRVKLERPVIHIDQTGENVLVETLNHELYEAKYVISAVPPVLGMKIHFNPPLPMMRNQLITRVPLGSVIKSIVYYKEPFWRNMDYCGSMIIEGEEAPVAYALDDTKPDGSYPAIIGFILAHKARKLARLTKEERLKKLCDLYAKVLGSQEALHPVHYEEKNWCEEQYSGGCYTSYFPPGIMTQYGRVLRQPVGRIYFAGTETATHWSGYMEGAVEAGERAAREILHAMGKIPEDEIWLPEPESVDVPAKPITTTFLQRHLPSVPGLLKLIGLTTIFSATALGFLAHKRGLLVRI
Outline: (§1)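 Bovine liver MAO B (isolated by published method), 25 °C, 100 mM Tris-HCl pH 9.00. Enzyme incubated with several inactivator concentrations; aliquots withdrawn periodically and residual activity read by benzylamine oxidation (OD change at 250 nm). Irreversibility tested by 24 h dialysis against Tris-HCl pH 9.0.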

[2] = target: T1, Amine oxidase [flavin-containing] B; test: Kinetic constant (KI) was calculated by inhibition of monoamino oxidase B (MAO B); outline: as §1
[3] = Ratio of Kinetic constant (Kcat) / Inactivation constant (Kinact) of the MAO B
Outline: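 Bovine MAO B. For kcat, the enzyme was incubated for 1–2 min at 25 °C with several substrate concentrations in 100 mM Tris-HCl, pH 9.00. H2O2 was read as A596 after leuco crystal violet, peroxidase and pH 4.5 acetate were added, and kcat was taken from Hanes plots. For kinact, enzyme was incubated with varied inactivator concentrations (Tris-HCl, pH 9.00, 25 °C), and aliquots were assayed periodically.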

[4] = Ratio of Kinetic constant (Kcat) / Inactivation constant (Kinact) of the MAO B; Inactive
Outline: (§2)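 Turnover from H2O2 release: bovine MAO B with amine at several concentrations in 100 mM Tris-HCl pH 9.00, 25 °C, 90 s (1–2 min for some); leuco crystal violet/horseradish peroxidase in acetate pH 4.5 added, A596 converted via extinction coefficient. Km and kcat from Hanes plots; ratio is kcat over kinact from time-dependent inactivation.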

[5] = target: T1, Amine oxidase [flavin-containing] B; test: Kinetic constant (KI) was calculated by inhibition of monoamino oxidase B (MAO B); Inactive; outline: as §1
[6] = target: T1, Amine oxidase [flavin-containing] B; test: Kinetic constant was calculated by inhibition of monoamino oxidase B (MAO B); Inactive; outline: as §1
[7] = Ratio is Kinetic constant (Kcat) / Inactivation constant (Kinact) of the MAO B; outline: as §2

| SMILES | Ki [1] | Ki [2] | Ratio [3] | Ratio [4] | Ki [5] | Ki [6] | Ratio [7] |
| --- | --- | --- | --- | --- | --- | --- | --- |
| CCCCCNCC(N)=O [MILACEMIDE] | 1.08 mM | 0.94 mM | 26289 | – | – | – | – |
| CCCCCNCC(=O)O | – | – | – | Not Active | Not Active | Not Active | – |
| CCCCCNCC#N | 4.94 mM | 14 mM | – | – | – | – | 3394 |
| CCCCCNCC(=O)OCC | 2 mM | 14.2 mM | 4435 | – | – | – | – |
| CCCCCNCCC#N | 4.94 mM | 5.79 mM | – | – | – | – | 9091 |

Reference: ChEMBL document CHEMBL1126593, “Inactivation of monoamine oxidase B by analogues of the anticonvulsant agent milacemide (2-(n-pentylamino)acetamide)” (J Med Chem, 1993)
